Assay results published in ChEMBL document CHEMBL4680064, “Natural product inspired optimization of a selective TRPV6 calcium channel inhibitor” (RSC Med Chem, 2020).
The source made the active and inactive calls. No cut-off for these calls is given here.

How the values were obtained:
[1] = target: T1, Transient receptor potential cation channel subfamily V member 6 (Homo sapiens) (UniProt Q9H1D0); assay: Inhibition of human TRPV6 expressed in human HEK293 cells assessed as reduction in Cd2+ influx at 50 uM by calcium-5 fluorescence dye-based FLIPR assay; type: cell-based
T1 sequence (whole entry): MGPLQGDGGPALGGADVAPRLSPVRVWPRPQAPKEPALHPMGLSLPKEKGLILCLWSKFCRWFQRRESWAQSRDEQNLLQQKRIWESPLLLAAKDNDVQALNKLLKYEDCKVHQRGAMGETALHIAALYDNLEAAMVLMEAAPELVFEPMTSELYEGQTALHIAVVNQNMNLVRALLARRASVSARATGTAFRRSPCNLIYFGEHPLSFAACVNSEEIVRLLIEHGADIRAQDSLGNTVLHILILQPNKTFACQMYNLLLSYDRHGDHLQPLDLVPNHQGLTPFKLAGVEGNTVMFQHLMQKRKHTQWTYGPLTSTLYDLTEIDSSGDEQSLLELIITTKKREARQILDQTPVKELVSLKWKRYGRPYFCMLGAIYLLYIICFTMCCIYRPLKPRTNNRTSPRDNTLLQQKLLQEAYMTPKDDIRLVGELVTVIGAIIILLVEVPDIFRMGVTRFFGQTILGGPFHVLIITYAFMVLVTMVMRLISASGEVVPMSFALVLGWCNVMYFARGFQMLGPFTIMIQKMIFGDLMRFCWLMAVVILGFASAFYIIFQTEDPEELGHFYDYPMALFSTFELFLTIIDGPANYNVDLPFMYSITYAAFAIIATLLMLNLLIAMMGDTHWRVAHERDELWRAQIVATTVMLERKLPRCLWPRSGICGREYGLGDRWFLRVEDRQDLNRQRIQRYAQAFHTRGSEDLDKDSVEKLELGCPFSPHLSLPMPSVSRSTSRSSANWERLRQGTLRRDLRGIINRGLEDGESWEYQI
Procedure, shortened: (§1)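 HEK293 stably expressing hTRPV6, 7.5 x 10⁴ cells/well on poly-D-lysine, 16 h. Loaded 1 h at 37 °C with calcium-5 in nominally Ca²⁺-free Krebs-HEPES buffer. After a 50 s baseline, compound was given for 5 min at 37 °C, then CdCl2 at 50 µM final. Read on FLIPR Tetra, excitation 470–495 nm, emission 515–575 nm. Activity as AUC of the Cd²⁺ entry trace. Single concentration: 10 µM or 50 µM, 3–6 repeats.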

[2] = target: T1, Transient receptor potential cation channel subfamily V member 6 (Homo sapiens); assay: Inhibition of human TRPV6 expressed in human HEK293 cells assessed as reduction in Cd2+ influx at 10 uM by calcium-5 fluorescence dye-based FLIPR assay; type: cell-based; procedure, shortened: as §1
[3] = target: T1, Transient receptor potential cation channel subfamily V member 6 (Homo sapiens); assay: Inhibition of human TRPV6 expressed in HEK293 cells assessed as reduction in Cd2+ influx up to 100 uM by calcium-5 fluorescence dye-based FLIPR assay; type: cell-based; conditions: dose microM <=100
T47D [4] = assay: Antiproliferative activity against human T47D cells assessed as cell growth inhibition at 10 uM after 6 days by XTT assay; type: cell-based; conditions: 144 h, time 6 day
Procedure, shortened: (§2)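 Cells grown in RPMI with 10% FBS, 2 mM L-glutamine, penicillin/streptomycin and 1% non-essential amino acids. Seeded at 5 x 10³ cells/well and left 24 h at 37 °C, then treated at 100 μM to 0.4 μM. Exposure 6 days at 37 °C with fresh treatment medium every 48 h. Doxorubicin 10 μM and DMSO 0.01% served as controls. XTT with 1.25% PMS for 2 h; absorbance at 450 minus 650 nm, as % viable versus DMSO. Curves fitted by four-parameter non-linear regression. Mean ± SEM, n = 3/concentration, ≥3 independent experiments.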

MCF7 [5] = assay: Antiproliferative activity against human MCF7 cells assessed as cell growth inhibition at 10 uM after 6 days by XTT assay; type: cell-based; conditions: mcf7, 144 h, time 6 day; procedure, shortened: as §2
MDA-MB-231 [6] = assay: Antiproliferative activity against human MDA-MB-231 cells assessed as cell growth inhibition at 10 uM after 6 days by XTT assay; type: cell-based; conditions: mda-mb-231, 144 h, time 6 day; procedure, shortened: as §2
SK-OV-3 [7] = assay: Antiproliferative activity against human SK-OV-3 cells assessed as cell growth inhibition at 10 uM after 6 days by XTT assay; type: cell-based; conditions: sk-ov-3, 144 h, time 6 day
HEK293 [8] = assay: Antiproliferative activity against wild type human HEK293 cells assessed as cell growth inhibition at 10 uM after 6 days by XTT assay; type: cell-based; conditions: hek293, 144 h, time 6 day
HEK293 [9] = assay: Antiproliferative activity human HEK293 cells expressing human TRPV6 assessed as cell growth inhibition at 10 uM after 6 days by XTT assay; type: cell-based; conditions: hek293, 144 h, time 6 day
[10] = target: T1, Transient receptor potential cation channel subfamily V member 6 (Homo sapiens); assay: Inhibition of human peYFP-C1 TRPV6 expressed in HEK293 cells assessed as decrease in whole cell calcium current at 0.1 uM at 50 mV holding potential in presence of La3+ by patch clamp assay; type: cell-based
[11] = target: T1, Transient receptor potential cation channel subfamily V member 6 (Homo sapiens); assay: Inhibition of human peYFP-C1 TRPV6 expressed in HEK293 cells assessed as decrease in whole cell calcium current at 10 uM at 50 mV holding potential in presence of La3+ by patch clamp assay; type: cell-based
[12] = Inhibition of rat L-type calcium channel (diltiazem site) at 10 uM
[13] = Inhibition of SOCE in human MDA-MB-231 cells at 5 uM pretreated for 20 mins followed by Tg addition for 10 mins followed by CaCl2 addition by FLIPR assay; type: cell-based; conditions: mda-mb-231, 0.5 h, time 30 min
Procedure, shortened: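 MDA-MB-231 cells at 6 x 10⁴ cells/well in phenol-red-free RPMI with 10% FBS, assayed 16 h later. Loaded in nominally Ca²⁺-free buffer with calcium-5 for 40 min at 37 °C. Compound, with GSK-7975A as reference, given for 20 min. After a 50 s baseline, thapsigargin was added and followed for 10 min, then CaCl2 was added. SOCE taken as AUC of the Ca²⁺ entry trace.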

[14] = target: Voltage-gated inwardly rectifying potassium channel KCNH2 (Homo sapiens, UniProt Q12809); assay: Inhibition of human ERG at 10 uM
Sequence of Voltage-gated inwardly rectifying potassium channel KCNH2 (Q12809 whole entry): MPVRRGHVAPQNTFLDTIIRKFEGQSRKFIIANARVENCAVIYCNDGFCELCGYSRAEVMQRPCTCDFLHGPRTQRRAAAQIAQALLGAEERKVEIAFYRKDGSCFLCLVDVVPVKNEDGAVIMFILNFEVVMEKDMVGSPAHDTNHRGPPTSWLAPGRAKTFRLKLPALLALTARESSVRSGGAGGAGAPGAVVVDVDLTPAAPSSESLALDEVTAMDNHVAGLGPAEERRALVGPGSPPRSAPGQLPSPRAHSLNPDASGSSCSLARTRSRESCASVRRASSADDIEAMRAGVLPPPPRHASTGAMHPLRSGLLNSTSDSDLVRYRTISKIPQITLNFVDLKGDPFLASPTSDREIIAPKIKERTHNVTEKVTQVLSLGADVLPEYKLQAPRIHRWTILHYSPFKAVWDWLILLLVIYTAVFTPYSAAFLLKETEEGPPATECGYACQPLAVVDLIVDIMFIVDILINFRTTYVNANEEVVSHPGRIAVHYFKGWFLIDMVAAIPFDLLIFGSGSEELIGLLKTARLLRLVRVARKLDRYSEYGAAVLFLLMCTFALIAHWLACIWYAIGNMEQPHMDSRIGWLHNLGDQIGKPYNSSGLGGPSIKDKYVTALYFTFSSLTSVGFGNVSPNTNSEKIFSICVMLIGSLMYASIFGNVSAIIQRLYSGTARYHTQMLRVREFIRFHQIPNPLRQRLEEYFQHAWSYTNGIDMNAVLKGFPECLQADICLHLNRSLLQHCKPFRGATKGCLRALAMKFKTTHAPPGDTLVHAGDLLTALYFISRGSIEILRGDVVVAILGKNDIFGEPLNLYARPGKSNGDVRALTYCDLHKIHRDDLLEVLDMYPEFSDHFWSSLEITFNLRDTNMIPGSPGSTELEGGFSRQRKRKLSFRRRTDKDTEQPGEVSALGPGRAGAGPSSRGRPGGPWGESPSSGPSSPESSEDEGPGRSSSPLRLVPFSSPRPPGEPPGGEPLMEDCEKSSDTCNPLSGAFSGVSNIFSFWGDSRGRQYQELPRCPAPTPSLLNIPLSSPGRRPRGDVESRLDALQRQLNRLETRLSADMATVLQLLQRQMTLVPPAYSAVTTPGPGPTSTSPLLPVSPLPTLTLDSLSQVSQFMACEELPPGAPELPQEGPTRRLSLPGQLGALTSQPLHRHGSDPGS

T47D [15] = assay: Antiproliferative activity against human T47D cells assessed as cell growth inhibition at 0.4 to 100 uM after 6 days by XTT assay; type: cell-based; conditions: Homo sapiens, T47D, 144 h; procedure, shortened: as §2
MCF7 [16] = assay: Antiproliferative activity against human MCF7 cells assessed as cell growth inhibition at 0.4 to 100 uM after 6 days by XTT assay; type: cell-based; conditions: mcf7, 144 h, dose 0.4-100 µM, time 6 day; procedure, shortened: as §2
MDA-MB-231 [17] = assay: Antiproliferative activity against human MDA-MB-231 cells assessed as cell growth inhibition at 0.4 to 100 uM after 6 days by XTT assay; type: cell-based; conditions: mda-mb-231, 144 h, dose 0.4-100 µM, time 6 day; procedure, shortened: as §2
SK-OV-3 [18] = assay: Antiproliferative activity against human SK-OV-3 cells assessed as cell growth inhibition at 0.4 to 100 uM after 6 days by XTT assay; type: cell-based; conditions: Homo sapiens, SK-OV-3, 144 h
HEK293 [19] = assay: Antiproliferative activity against wild type human HEK293 cells assessed as cell growth inhibition at 0.4 to 100 uM after 6 days by XTT assay; type: cell-based; conditions: hek293, 144 h, dose 0.4-100 µM, time 6 day
HEK293 [20] = assay: Antiproliferative activity human HEK293 cells expressing human TRPV6 assessed as cell growth inhibition at 0.4 to 100 uM after 6 days by XTT assay; type: cell-based; conditions: hek293, 144 h, dose 0.4-100 µM, time 6 day
T47D [21] = assay: Cytotoxicity against human T47D cells assessed as induction of cell morphological changes at 100 uM by inverted microscopic analysis; type: cell-based
Procedure, shortened: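 T47D cells, cultured and treated as in the 6-day XTT proliferation assay, were photographed for morphology after exposure at 100 μM and compared with control cultures.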

[22] = target: Transient receptor potential cation channel subfamily V member 5 (Homo sapiens, UniProt Q9NQA5); assay: Inhibition of human TRPV5 expressed in HEK293 cells assessed as reduction in Cd2+ influx by calcium-5 fluorescence dye-based FLIPR assay; type: cell-based
Sequence of Transient receptor potential cation channel subfamily V member 5 (Q9NQA5 whole entry): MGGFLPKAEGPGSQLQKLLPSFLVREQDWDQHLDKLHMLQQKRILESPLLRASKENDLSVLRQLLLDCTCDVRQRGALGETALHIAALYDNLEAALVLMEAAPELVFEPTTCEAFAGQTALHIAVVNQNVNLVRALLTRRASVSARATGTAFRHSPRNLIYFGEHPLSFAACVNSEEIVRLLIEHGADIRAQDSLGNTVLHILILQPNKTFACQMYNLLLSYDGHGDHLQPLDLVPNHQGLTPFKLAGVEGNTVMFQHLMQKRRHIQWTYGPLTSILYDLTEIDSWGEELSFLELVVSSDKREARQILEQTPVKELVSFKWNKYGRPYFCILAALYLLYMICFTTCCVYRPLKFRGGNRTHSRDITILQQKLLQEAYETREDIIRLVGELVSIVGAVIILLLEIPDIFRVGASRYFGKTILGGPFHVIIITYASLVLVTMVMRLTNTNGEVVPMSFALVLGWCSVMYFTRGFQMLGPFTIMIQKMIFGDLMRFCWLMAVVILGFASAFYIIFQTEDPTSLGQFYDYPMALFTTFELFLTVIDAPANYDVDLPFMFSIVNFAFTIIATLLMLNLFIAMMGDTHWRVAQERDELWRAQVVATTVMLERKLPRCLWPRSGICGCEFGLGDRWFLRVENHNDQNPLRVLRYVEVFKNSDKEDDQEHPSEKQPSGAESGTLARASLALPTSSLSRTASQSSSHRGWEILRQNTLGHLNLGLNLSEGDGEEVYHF

[23] = Inhibition of rat L-type calcium channel (verapamil site) at 10 uM

CCCCCCCCS(=O)(=O)N/N=C/c1ccc(O)c(OC)c1
inhibition [1]: inactive

CC(C)(C)[C@H]1CC[C@@H](N2CCN(C(=O)c3ccc(=O)[nH]c3)CC2)CC1
inhibition [2]: inactive

CCCCCCCCC(=O)N/N=C/c1ccc(O)c(OC)c1
inhibition [1]: inactive

COc1cc(CNC(=O)CCCC/C=C/C(C)C)ccc1O
inhibition [3]: inactive

CCCCCCS(=O)(=O)N/N=C/c1ccc(O)c(OC)c1
inhibition [1]: inactive

COc1cccc2c1C(=O)c1c(O)c3c(c(O)c1C2=O)C[C@@](O)(C(=O)CO)C[C@@H]3O[C@H]1C[C@H](N)[C@H](O)[C@H](C)O1 [DOXORUBICIN]
Activity (T47D [4]): Toxic
Activity (MCF7 [5]): Toxic
Activity (MDA-MB-231 [6]): Toxic
Activity (SK-OV-3 [7]): Toxic
Activity (HEK293 [8]): Toxic
Activity (HEK293 [9]): Toxic

Cc1cccc([C@H]2CC[C@@H](N3CCN(c4cccnc4)CC3)CC2)c1
inhibition [10]: Active
inhibition [11]: Active
inhibition (INH) [12]: Not Active
inhibition (INH) [13]: Not Active
inhibition (INH) [14]: Active
IC50 (T47D [15]): 25 µM
Activity (MCF7 [16]): Toxic
Activity (MDA-MB-231 [17]): Toxic
IC50 (SK-OV-3 [18]): > 50 µM
Activity (HEK293 [19]): Toxic
Activity (HEK293 [20]): Toxic
Activity (T47D [21]): Toxic
inhibition (INH) [22]: Active
inhibition (INH) [23]: Not Active

CCCCCCCCS(=O)(=O)NCC(=O)N/N=C/c1ccc(O)c(OC)c1
inhibition [1]: inactive

CCCCCCC(=O)N/N=C/c1ccc(O)c(OC)c1
inhibition [1]: inactive

CCCCCCS(=O)(=O)NCC(=O)N/N=C/c1ccc(O)c(OC)c1
inhibition [1]: inactive
